Experimental data of several laboratories.
Lines come from different studies, so protocols differ.
LRRK2 G2019S: Leucine-rich repeat serine/threonine-protein kinase 2 (LRRK2, Homo sapiens, UniProt Q5S007, G2019S)
LRRK2: Leucine-rich repeat serine/threonine-protein kinase 2 (LRRK2, Homo sapiens, UniProt Q5S007)

C[C@H](NC(=O)c1cnc2n1[C@](C)(Cc1ccc(C#N)cc1)C(=O)N2c1cc(Cl)c(F)c(Cl)c1)C(=O)NC1(c2ccccn2)CC1  remaining binding (LRRK2 G2019S; cell-free assay; competition with immobilised ligand; 1 µM): 100%
N#CCCc1ccc2c(c1)-c1[nH]c3ccc([N+](=O)[O-])cc3c1CC(=O)N2  remaining signal (LRRK2; cell-free assay; 0.5 µM): 73.8%
CN(C)c1ncc(F)c(-c2cnn3ncccc23)n1  remaining binding (LRRK2; binding; 1 µM): 50%
O=C1NC(=O)c2cc(Nc3ccc(F)cc3)c(Nc3ccc(F)cc3)cc21  remaining signal (LRRK2; cell-free assay; 0.5 µM): 99.8%
CN(c1nccc(-c2cnn3ncccc23)n1)C1CC1  remaining binding (LRRK2 G2019S; binding; 1 µM): 100%
Cc1ccc(C(=O)Nc2ccc(CN3CCN(C)CC3)c(C(F)(F)F)c2)cc1C#Cc1cnc2cccnn12  remaining activity (LRRK2; enzyme activity; inhibitor; 23.5 nM): 83%
COCCOc1nc(-c2ccc(Cl)nc2)nc2c1CN(C(=O)c1ncn3ccccc13)CC2  remaining binding (LRRK2; cell-free assay; competition with immobilised ligand; 0.1 µM): 100%
Cc1cc(NC(=O)c2cccc3cc(-c4cccc5[nH]nc(N)c45)ccc23)ccc1F  activity vs control (LRRK2; enzyme activity; inhibitor; 0.1 µM): 98%
O=C(Nc1cnc(Oc2ccc(F)cc2)nc1)N1CCc2ncccc2[C@@H]1c1ccc(F)cc1  remaining binding (LRRK2; cell-free assay; competition with immobilised ligand; 1 µM): 83%
Nc1ncnc2occ(-c3ccc(NC(=O)Nc4cc(C(F)(F)F)ccc4F)cc3)c12  remaining signal (LRRK2 G2019S; cell-free assay; inhibitor; 20 µM): 12%
Cc1c(C(=O)O)cc(-c2ccc(C3CCNCC3)cc2)c2ccc(-c3ccc(C(F)(F)F)cc3)cc12  remaining binding (LRRK2 G2019S; binding; competition with immobilised ligand; 1 µM): 100%
COc1cc2nccc(Oc3ccc(NC(=O)c4c5n(n(-c6ccc(F)cc6)c4=O)CCCC5)cc3)c2cc1OC  inhibition (LRRK2; enzyme activity; inhibitor; 0.1 µM): 0%
Cc1cnn2ncc(-c3ccnc(N(C)C)n3)c2c1  remaining binding (LRRK2; binding; 1 µM): 47%
COc1cc(-c2cc(-c3ccc(N4CCNCC4)cc3)cnc2N)cc(OC)c1OC  inhibition (LRRK2; enzyme activity; inhibitor; 0.1 µM): 6%
CC(C)(C)c1nc2c(s1)c1nc(N)ncc1c1ccc(NS(=O)(=O)c3c(F)cccc3F)c(F)c12  remaining activity (LRRK2; enzyme activity; inhibitor; radiometric; 1 µM): 93%
CC1CCCN1c1nccc(-c2cnn3ncccc23)n1 (centres unmarked)  remaining binding (LRRK2; binding; 1 µM): 100%
O=C(O)[C@@H]1[C@@H](Cn2nnc3ccccc3c2=O)CC[C@H]1C(=O)c1ccc(OCCC2CCOCC2)cc1  remaining binding (LRRK2 G2019S; cell-free assay; competition with immobilised ligand; 1 µM): 100%
O=C(Nc1cnn(-c2csc(C(=O)NC3COC3)c2)c1)Nc1c(F)cccc1Cl  remaining activity (LRRK2; enzyme activity; inhibitor; 5 µM): 91.3%
CN([C@@H]1CCc2c(CC(=O)O)c3cc(S(C)(=O)=O)ccc3n2C1)S(=O)(=O)c1ccc(F)cc1  remaining binding (LRRK2; cell-free assay; competition with immobilised ligand; 1 µM): 100%
CN(C)C1CCN(CC#Cc2nn(C3CCCC3)c3nc(NCc4ccccc4)ncc23)C1 (centres unmarked)  inhibition (LRRK2; enzyme activity; inhibitor; FRET; 0.1 µM): -1%
c1cnn2ncc(-c3ccnc(N4CCC45COC5)n3)c2c1  remaining binding (LRRK2 G2019S; binding; 1 µM): 21%
O=C1Nc2ccc(Cl)cc2C1=Cc1cc(Cl)c(O)c(Cl)c1  remaining signal (LRRK2; cell-free assay; 0.5 µM): 11%
Nc1c(C(=O)NCc2ccc(C(=O)NCCCC3CCCCC3)cc2)cnn1-c1ccccc1  remaining binding (LRRK2; binding; competition with immobilised ligand; 1 µM): 39%
N[C@@H]1CCN(c2nccc(-c3cnn4ncccc34)n2)C1  remaining binding (LRRK2; binding; 1 µM): 100%
CN(C)CC#Cc1ccc(OCCCc2sc(N3CCc4cccc(C(=O)Nc5nc6ccccc6s5)c4C3)nc2C(=O)O)c(F)c1  remaining binding (LRRK2 G2019S; cell-free assay; competition with immobilised ligand; 1 µM): 100%
CC(C)(O)[C@H]1CC[C@H](Nc2ccc3ncc(-c4cccc(C(F)(F)F)c4)n3n2)CC1  remaining activity (LRRK2; enzyme activity; inhibitor; 1 µM): 66.1%
